Source: ChEMBL document CHEMBL1155238, “Synthesis and antimycobacterial activity of N'-[(E)-(monosubstituted-benzylidene)]-2-pyrazinecarbohydrazide derivatives” (Eur J Med Chem, 2009)
In brackets after ≈: the same amount, converted by molar mass.

Columns and labels:
[1] = Cytotoxicity against mouse J774 cells assessed as cell viability at 50 ug/ml after 48 hrs by MTT assay; type: cell-based; settings: read-out: Activity
[2] = Cytotoxicity against mouse J774 cells assessed as cell viability at 100 ug/ml after 48 hrs by MTT assay; type: cell-based; settings: read-out: Activity
Method in brief: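 Uninfected J774 macrophages seeded at 2.5 × 10^6 cells/well for 24 h (5% CO2, 37 °C); non-adherent cells washed off with RPMI 1640, 10% FBS, gentamicin 25 µg/mL. Adherent cells given compound (1.0, 10.0, 100 µg/mL) in triplicate for 48 h. Medium was the live control, 3% tween 20 the dead control. MTT for 4 h, DMSO solubilization, absorbance at 540 nm, % viability.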

[3] = Cytotoxicity against mouse J774 cells assessed as cell viability at 150 ug/ml after 48 hrs by MTT assay; type: cell-based; settings: read-out: Activity
[4] = Cytotoxicity against Mycobacterium bovis Bacillus Calmette-Guerin infected mouse J774 cells assessed as cell viability at 50 ug/ml after 48 hrs by MTT assay; type: cell-based; settings: read-out: Activity
[5] = Cytotoxicity against Mycobacterium bovis Bacillus Calmette-Guerin infected mouse J774 cells assessed as cell viability at 100 ug/ml after 48 hrs by MTT assay; type: cell-based; settings: read-out: Activity
Method in brief: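 J774 macrophages seeded at 2.5 × 10^6 cells/well for 24 h (5% CO2, 37 °C); non-adherent cells washed off with RPMI 1640, 10% FBS, gentamicin 25 µg/mL. Adherent cells infected with BCG (2.5 × 10^6 UFC/well), then given compound (1.0, 10.0, 100 µg/mL) in triplicate for 48 h. Medium was the live control, 3% tween 20 the dead control. MTT for 4 h, DMSO solubilization, A540, % viability.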

[6] = Cytotoxicity against Mycobacterium bovis Bacillus Calmette-Guerin infected mouse J774 cells assessed as cell viability at 150 ug/ml after 48 hrs by MTT assay; type: cell-based; settings: read-out: Activity
[7] = system: Mycobacterium tuberculosis; test: Antimycobacterial activity against Mycobacterium tuberculosis H37Rv ATCC 27294 after 5 days by microplate Alamar blue assay; type: functional; settings: H37Rv ATCC 27294, 120 h
Method in brief: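 M. tuberculosis ATCC 27294 in Middlebrook 7H9 broth with compounds serially diluted on the plate (final 0.01–100 µg/mL). Incubated at 37 °C for five days, then a 1:1 Alamar Blue/10% tween 80 mix was added for 24 h. Blue read as no growth, pink as growth. MIC is the lowest concentration preventing the blue-to-pink change.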

Molecule `O=C(N/N=C/c1cccc(O)c1)c1cnccn1` has a viability at 48 h, 50 ug/ml [1] of 100%, a viability at 48 h, 100 ug/ml [2] of 100% and a viability at 48 h, 150 ug/ml [3] of 88%. For the same molecule, the viability at 48 h, 50 ug/ml [4] was 73%, the viability at 48 h, 100 ug/ml [5] was 64% and the viability at 48 h, 150 ug/ml [6] was 57%.

With `COc1cccc(/C=N/NC(=O)c2cnccn2)c1` the viability at 48 h, 50 ug/ml [1] was 100%, the viability at 48 h, 100 ug/ml [2] was 100% and the viability at 48 h, 150 ug/ml [3] was 97%. For the same molecule, the viability at 48 h, 50 ug/ml [4] was 100%, the viability at 48 h, 100 ug/ml [5] was 98% and the viability at 48 h, 150 ug/ml [6] was 87%. For the same molecule, the MIC [7] was greater than 100 mg/L.

Molecule `O=C(N/N=C/c1ccc(Cl)cc1)c1cnccn1` has a viability at 48 h, 50 ug/ml [1] of 83%, a viability at 48 h, 100 ug/ml [2] of 64% and a viability at 48 h, 150 ug/ml [3] of 56%.

With `O=C(N/N=C/c1ccccc1Cl)c1cnccn1` the viability at 48 h, 50 ug/ml [1] was 70%, the viability at 48 h, 100 ug/ml [2] was 66% and the viability at 48 h, 150 ug/ml [3] was 69%.

`O=C(N/N=C/c1ccc([N+](=O)[O-])cc1)c1cnccn1` showed a viability at 48 h, 50 ug/ml [1] of 50%, a viability at 48 h, 100 ug/ml [2] of 44% and a viability at 48 h, 150 ug/ml [3] of 44%.

Work on `O=C(N/N=C/c1cccc(F)c1)c1cnccn1` yielded a viability at 48 h, 50 ug/ml [1] of 49%, a viability at 48 h, 100 ug/ml [2] of 46% and a viability at 48 h, 150 ug/ml [3] of 40%.

Work on `O=C(N/N=C/c1ccc(O)cc1)c1cnccn1` yielded a viability at 48 h, 50 ug/ml [1] of 100%, a viability at 48 h, 100 ug/ml [2] of 81% and a viability at 48 h, 150 ug/ml [3] of 80%. The viability at 48 h, 50 ug/ml [4] was 100%, the viability at 48 h, 100 ug/ml [5] was 72% and the viability at 48 h, 150 ug/ml [6] was 91%.

Molecule `O=C(N/N=C/c1ccc(Br)cc1)c1cnccn1` has a viability at 48 h, 50 ug/ml [1] of 100%, a viability at 48 h, 100 ug/ml [2] of 100% and a viability at 48 h, 150 ug/ml [3] of 94%. For the same molecule, the viability at 48 h, 50 ug/ml [4] was 52%, the viability at 48 h, 100 ug/ml [5] was 56% and the viability at 48 h, 150 ug/ml [6] was 54%.

`N#Cc1ccc(/C=N/NC(=O)c2cnccn2)cc1` showed a viability at 48 h, 50 ug/ml [1] of 100%, a viability at 48 h, 100 ug/ml [2] of 100% and a viability at 48 h, 150 ug/ml [3] of 100%. For the same molecule, the viability at 48 h, 50 ug/ml [4] was 100%, the viability at 48 h, 100 ug/ml [5] was 98% and the viability at 48 h, 150 ug/ml [6] was 100%. For the same molecule, the MIC [7] was greater than 100 mg/L.

For `O=C(N/N=C/c1ccccc1F)c1cnccn1`, the viability at 48 h, 50 ug/ml [1] was 100%, the viability at 48 h, 100 ug/ml [2] was 100% and the viability at 48 h, 150 ug/ml [3] was 81%. It also gave a viability at 48 h, 50 ug/ml [4] of 100%, a viability at 48 h, 100 ug/ml [5] of 80% and a viability at 48 h, 150 ug/ml [6] of 88%. The MIC [7] was 100 mg/L (≈ 409 µM).

For `COc1ccc(/C=N/NC(=O)c2cnccn2)cc1`, the viability at 48 h, 50 ug/ml [1] was 74%, the viability at 48 h, 100 ug/ml [2] was 55% and the viability at 48 h, 150 ug/ml [3] was 55%.

Work on `O=C(N/N=C/c1ccc(F)cc1)c1cnccn1` yielded a viability at 48 h, 50 ug/ml [1] of 78%, a viability at 48 h, 100 ug/ml [2] of 69% and a viability at 48 h, 150 ug/ml [3] of 71%.

`COc1ccccc1/C=N/NC(=O)c1cnccn1` gave a viability at 48 h, 50 ug/ml [1] of 97%, a viability at 48 h, 100 ug/ml [2] of 100% and a viability at 48 h, 150 ug/ml [3] of 97%. It also gave a viability at 48 h, 50 ug/ml [4] of 87%, a viability at 48 h, 100 ug/ml [5] of 54% and a viability at 48 h, 150 ug/ml [6] of 56%.

Work on `CCOc1cccc(/C=N/NC(=O)c2cnccn2)c1` yielded a viability at 48 h, 50 ug/ml [1] of 74%, a viability at 48 h, 100 ug/ml [2] of 71% and a viability at 48 h, 150 ug/ml [3] of 69%.

`O=C(N/N=C/c1cccc(Br)c1)c1cnccn1` showed a viability at 48 h, 50 ug/ml [1] of 100%, a viability at 48 h, 100 ug/ml [2] of 100% and a viability at 48 h, 150 ug/ml [3] of 93%. For the same molecule, the viability at 48 h, 50 ug/ml [4] was 87%, the viability at 48 h, 100 ug/ml [5] was 96% and the viability at 48 h, 150 ug/ml [6] was 56%.

For `NC(=O)c1cnccn1` [PYRAZINAMIDE], the viability at 48 h, 50 ug/ml [1] was 100%, the viability at 48 h, 100 ug/ml [2] was 100% and the viability at 48 h, 150 ug/ml [3] was 100%. It also gave a viability at 48 h, 50 ug/ml [4] of 92%, a viability at 48 h, 100 ug/ml [5] of 87% and a viability at 48 h, 150 ug/ml [6] of 67%. For the same molecule, the MIC [7] was greater than 100 mg/L.

For `O=C(N/N=C/c1ccccc1Br)c1cnccn1`, the viability at 48 h, 50 ug/ml [1] was 98%, the viability at 48 h, 100 ug/ml [2] was 100% and the viability at 48 h, 150 ug/ml [3] was 91%. The viability at 48 h, 50 ug/ml [4] was 73%, the viability at 48 h, 100 ug/ml [5] was 64% and the viability at 48 h, 150 ug/ml [6] was 52%.

For `O=C(N/N=C/c1cccc(Cl)c1)c1cnccn1`, the viability at 48 h, 50 ug/ml [1] was 100%, the viability at 48 h, 100 ug/ml [2] was 100% and the viability at 48 h, 150 ug/ml [3] was 100%. It also gave a viability at 48 h, 50 ug/ml [4] of 100%, a viability at 48 h, 100 ug/ml [5] of 96% and a viability at 48 h, 150 ug/ml [6] of 94%. It also gave an MIC [7] of 50 mg/L (≈ 192 µM).

For `O=C(N/N=C/c1ccccc1O)c1cnccn1`, the viability at 48 h, 50 ug/ml [1] was 1%, the viability at 48 h, 100 ug/ml [2] was 0.3% and the viability at 48 h, 150 ug/ml [3] was 0%.

For `N#Cc1ccccc1/C=N/NC(=O)c1cnccn1`, the viability at 48 h, 50 ug/ml [1] was 92%, the viability at 48 h, 100 ug/ml [2] was 75% and the viability at 48 h, 150 ug/ml [3] was 70%. It also gave a viability at 48 h, 50 ug/ml [4] of 80%, a viability at 48 h, 100 ug/ml [5] of 73% and a viability at 48 h, 150 ug/ml [6] of 75%.

Work on `O=C(N/N=C/c1ccccc1)c1cnccn1` yielded a viability at 48 h, 50 ug/ml [1] of 100%, a viability at 48 h, 100 ug/ml [2] of 75% and a viability at 48 h, 150 ug/ml [3] of 100%. The viability at 48 h, 50 ug/ml [4] was 100%, the viability at 48 h, 100 ug/ml [5] was 88% and the viability at 48 h, 150 ug/ml [6] was 80%. For the same molecule, the MIC [7] was greater than 100 mg/L.

`O=C(N/N=C/c1cccc([N+](=O)[O-])c1)c1cnccn1` gave a viability at 48 h, 50 ug/ml [1] of 100%, a viability at 48 h, 100 ug/ml [2] of 85% and a viability at 48 h, 150 ug/ml [3] of 76%. The viability at 48 h, 50 ug/ml [4] was 92%, the viability at 48 h, 100 ug/ml [5] was 92% and the viability at 48 h, 150 ug/ml [6] was 72%. The MIC [7] was 100 mg/L (≈ 369 µM).

In the case of `N#Cc1cccc(/C=N/NC(=O)c2cnccn2)c1`, the viability at 48 h, 50 ug/ml [1] was 100%, the viability at 48 h, 100 ug/ml [2] was 100% and the viability at 48 h, 150 ug/ml [3] was 100%. It also gave a viability at 48 h, 50 ug/ml [4] of 100%, a viability at 48 h, 100 ug/ml [5] of 98% and a viability at 48 h, 150 ug/ml [6] of 89%. The MIC [7] was 50 mg/L (≈ 199 µM).

Molecule `CCN(CC)c1ccc(/C=N/NC(=O)c2cnccn2)cc1` has a viability at 48 h, 50 ug/ml [1] of 97%, a viability at 48 h, 100 ug/ml [2] of 92% and a viability at 48 h, 150 ug/ml [3] of 93%. The viability at 48 h, 50 ug/ml [4] was 85%, the viability at 48 h, 100 ug/ml [5] was 84% and the viability at 48 h, 150 ug/ml [6] was 78%.

`CN(C)c1ccc(/C=N/NC(=O)c2cnccn2)cc1` gave a viability at 48 h, 50 ug/ml [1] of 93%, a viability at 48 h, 100 ug/ml [2] of 87% and a viability at 48 h, 150 ug/ml [3] of 89%. The viability at 48 h, 50 ug/ml [4] was 80%, the viability at 48 h, 100 ug/ml [5] was 73% and the viability at 48 h, 150 ug/ml [6] was 71%.

With `CCOc1ccc(/C=N/NC(=O)c2cnccn2)cc1` the viability at 48 h, 50 ug/ml [1] was 100%, the viability at 48 h, 100 ug/ml [2] was 98% and the viability at 48 h, 150 ug/ml [3] was 100%. For the same molecule, the viability at 48 h, 50 ug/ml [4] was 90%, the viability at 48 h, 100 ug/ml [5] was 85% and the viability at 48 h, 150 ug/ml [6] was 88%. It also gave an MIC [7] greater than 100 mg/L.

`O=C(N/N=C/c1ccccc1[N+](=O)[O-])c1cnccn1` showed a viability at 48 h, 50 ug/ml [1] of 90%, a viability at 48 h, 100 ug/ml [2] of 59% and a viability at 48 h, 150 ug/ml [3] of 46%. For the same molecule, the viability at 48 h, 50 ug/ml [4] was 100%, the viability at 48 h, 100 ug/ml [5] was 94% and the viability at 48 h, 150 ug/ml [6] was 88%. The MIC [7] was 50 mg/L (≈ 184 µM).
